Legend:
[1] = target: T1, Polyunsaturated fatty acid lipoxygenase ALOX12 (Homo sapiens, UniProt P18054); test: Inhibitory concentration against human platelet 12-lipoxygenase; assay type: functional
T1 sequence (P18054 whole entry): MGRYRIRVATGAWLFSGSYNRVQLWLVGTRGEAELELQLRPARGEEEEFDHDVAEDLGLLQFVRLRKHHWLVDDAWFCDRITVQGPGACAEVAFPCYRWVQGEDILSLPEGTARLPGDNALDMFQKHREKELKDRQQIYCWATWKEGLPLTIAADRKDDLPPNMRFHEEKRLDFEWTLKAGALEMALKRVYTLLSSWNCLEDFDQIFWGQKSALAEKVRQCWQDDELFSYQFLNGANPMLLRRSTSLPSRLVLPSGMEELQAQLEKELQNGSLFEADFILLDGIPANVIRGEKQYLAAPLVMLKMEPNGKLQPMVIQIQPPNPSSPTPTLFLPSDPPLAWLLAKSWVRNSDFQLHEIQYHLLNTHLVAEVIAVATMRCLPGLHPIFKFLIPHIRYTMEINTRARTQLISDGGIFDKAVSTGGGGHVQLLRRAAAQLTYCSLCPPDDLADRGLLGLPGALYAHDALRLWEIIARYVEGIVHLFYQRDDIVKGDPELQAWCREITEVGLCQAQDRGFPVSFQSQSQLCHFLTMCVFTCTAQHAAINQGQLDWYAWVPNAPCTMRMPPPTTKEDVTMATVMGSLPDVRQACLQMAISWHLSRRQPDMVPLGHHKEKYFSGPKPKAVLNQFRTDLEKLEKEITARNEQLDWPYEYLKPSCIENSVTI
Procedure, shortened: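 Cytoplasmic fraction of lysed human platelets, diluted to give 50% AA conversion, preincubated with inhibitor 5 min at 37 °C in 0.1 M Tris-HCl pH 8.0 with 1 mM glutathione and 10 μM indomethacin. 1-[14C]AA added, 15 min at 37 °C; 12-HETE separated by TLC and counted.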

[2] = target: T2, Polyunsaturated fatty acid 5-lipoxygenase (Homo sapiens) (UniProt P09917); test: Ex vivo inhibition of LTB-4 determined by measurement of A-23187-stimulated LTB-4 production in dog blood at 1 mg/kg iv; assay type: functional, organism-based; set-up: dose 1 mg/kg
T2 sequence (whole entry): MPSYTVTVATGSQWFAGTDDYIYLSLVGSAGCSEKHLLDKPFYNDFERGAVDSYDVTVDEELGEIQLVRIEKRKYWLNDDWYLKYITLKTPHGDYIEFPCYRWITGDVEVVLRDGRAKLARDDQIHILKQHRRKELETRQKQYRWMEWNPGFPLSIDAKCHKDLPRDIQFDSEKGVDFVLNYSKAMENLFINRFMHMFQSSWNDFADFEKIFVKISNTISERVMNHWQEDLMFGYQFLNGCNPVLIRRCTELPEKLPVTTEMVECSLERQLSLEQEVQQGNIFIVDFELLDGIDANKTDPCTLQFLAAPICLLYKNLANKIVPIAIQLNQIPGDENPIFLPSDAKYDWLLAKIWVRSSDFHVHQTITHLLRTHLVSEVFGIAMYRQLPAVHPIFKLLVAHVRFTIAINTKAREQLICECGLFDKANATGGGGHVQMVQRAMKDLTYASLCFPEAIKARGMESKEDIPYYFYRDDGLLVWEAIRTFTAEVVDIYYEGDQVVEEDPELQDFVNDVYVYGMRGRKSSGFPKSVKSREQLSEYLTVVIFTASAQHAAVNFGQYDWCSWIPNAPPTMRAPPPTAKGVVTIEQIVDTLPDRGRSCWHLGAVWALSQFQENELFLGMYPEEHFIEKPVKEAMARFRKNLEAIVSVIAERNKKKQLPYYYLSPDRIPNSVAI
Procedure, shortened: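 Beagles (8–15 kg, fasted 16–18 h) given iv forearm bolus in DMA/PEG 400 (25:75), 0.1 mL/kg. Jugular blood (serine/heparin) sampled -1 to 24 h; 1-mL aliquots stimulated with A23187 100 μM + fMLP 10 μM final for 15 min at 37 °C, one aliquot unstimulated. Plasma LTB4 by RIA; inhibition versus mean of -1 and 0 h predose values.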

[3] = Duration of action where maximum inhibition of LTB4 formation is achieved at 3 mg/kg po; assay type: functional, organism-based; set-up: dose 3 mg/kg; settings: Canis lupus familiaris
Procedure, shortened: (§1)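 Beagle dogs (8–15 kg, fasted 16–18 h, water allowed) dosed by oral intubation as suspension in 3% cornstarch/0.33% Tween 80/5% PEG 400 in water, 5 mL/kg. Jugular blood at -1, 0, 0.25, 0.5, 1, 3, 6, 9, 24 h; 1-mL aliquots stimulated 15 min at 37 °C with A23187 100 μM plus fMLP 10 μM (final); plasma LTB4 by RIA. DA read graphically: time from maximum inhibition to 50% of maximum.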

[4] = Duration of action where maximum inhibition of LTB4 formation is achieved at 1 mg/kg iv; assay type: functional, organism-based; set-up: dose 1 mg/kg; settings: Canis lupus familiaris
Procedure, shortened: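 Beagle dogs (8–15 kg, fasted) given iv bolus in forearm in DMA/PEG 400 (25:75), 0.1 mL/kg. Blood at -1, 0, 0.08, 0.25, 0.5, 1, 3, 6, 9, 24 h; aliquots stimulated with A23187 100 μM + fMLP 10 μM final, 15 min, 37 °C; plasma LTB4 by RIA. DA taken graphically from maximum inhibition to 50%-of-maximum level.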

[5] = target: T2, Polyunsaturated fatty acid 5-lipoxygenase (Homo sapiens); test: Ex vivo inhibition of LTB4 production by measurement of A-23187-stimulated LTB-4 production in dog blood at 1 mg/kg po.; assay type: functional, organism-based; set-up: dose 1 mg/kg; settings: Canis lupus familiaris, target entry is the homologue from another species
Procedure, shortened: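 Fasted beagles (8–15 kg) dosed orally by intubation, suspension in 3% cornstarch with 0.33% Tween 80 and 5% PEG 400, 5 mL/kg. Blood at -1, 0, 0.25–24 h stimulated ex vivo with A23187 100 μM + fMLP 10 μM final, 15 min, 37 °C; plasma LTB4 by RIA; percent inhibition relative to mean predose (-1, 0 h) values.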

[6] = target: T3, Prostaglandin G/H synthase (cyclooxygenase) (Ovis aries, UniProt P05979+P79208); test: Inhibitory concentration against sheep seminal vesicle Prostaglandin G/H synthase; assay type: functional, tissue-based
T3 sequence (P05979 whole entry): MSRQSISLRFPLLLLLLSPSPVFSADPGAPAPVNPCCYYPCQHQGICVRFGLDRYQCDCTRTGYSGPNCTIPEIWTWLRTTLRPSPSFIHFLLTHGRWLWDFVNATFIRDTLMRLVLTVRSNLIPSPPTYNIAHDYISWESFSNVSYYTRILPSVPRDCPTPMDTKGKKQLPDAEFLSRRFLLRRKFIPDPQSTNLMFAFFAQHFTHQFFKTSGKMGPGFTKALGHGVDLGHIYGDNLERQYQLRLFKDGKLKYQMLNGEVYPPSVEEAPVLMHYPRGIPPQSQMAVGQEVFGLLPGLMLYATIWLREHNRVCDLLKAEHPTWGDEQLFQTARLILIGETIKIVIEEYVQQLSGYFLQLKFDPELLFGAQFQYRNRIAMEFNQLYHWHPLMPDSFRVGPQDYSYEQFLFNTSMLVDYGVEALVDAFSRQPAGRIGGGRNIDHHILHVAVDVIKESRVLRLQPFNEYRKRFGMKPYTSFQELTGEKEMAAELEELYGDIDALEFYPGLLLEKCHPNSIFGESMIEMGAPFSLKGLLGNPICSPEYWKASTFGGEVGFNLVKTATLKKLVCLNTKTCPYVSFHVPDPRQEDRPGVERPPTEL
T3 sequence (P79208 whole entry): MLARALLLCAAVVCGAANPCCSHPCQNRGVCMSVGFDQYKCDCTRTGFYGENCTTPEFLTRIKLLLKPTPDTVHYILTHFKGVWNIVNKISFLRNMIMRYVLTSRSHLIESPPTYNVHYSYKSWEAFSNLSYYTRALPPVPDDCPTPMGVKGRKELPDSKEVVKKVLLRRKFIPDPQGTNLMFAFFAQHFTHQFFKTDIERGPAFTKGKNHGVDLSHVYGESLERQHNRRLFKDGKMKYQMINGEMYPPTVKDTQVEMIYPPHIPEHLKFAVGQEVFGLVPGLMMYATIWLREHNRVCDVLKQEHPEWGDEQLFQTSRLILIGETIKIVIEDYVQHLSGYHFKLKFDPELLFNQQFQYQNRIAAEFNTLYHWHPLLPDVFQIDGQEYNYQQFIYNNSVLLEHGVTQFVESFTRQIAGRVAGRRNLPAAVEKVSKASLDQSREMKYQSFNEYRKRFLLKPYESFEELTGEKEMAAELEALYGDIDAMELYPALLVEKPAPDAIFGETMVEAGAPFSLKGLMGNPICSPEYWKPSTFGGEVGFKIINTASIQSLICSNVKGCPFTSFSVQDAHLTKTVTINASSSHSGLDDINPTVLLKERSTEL
Procedure, shortened: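 Lyophilized sheep seminal vesicle microsomes as cyclooxygenase source; conversion of [14C]AA to PGE2 with compounds over a wide concentration range in 0.1 M Tris-HCl pH 8.4 (or 1% ethanol). PGs extracted into ethyl acetate, separated by TLC, PGE2 zones counted by scintillation.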

[7] = Duration of action is where maximum inhibition of LTB4 formation is achieved at 1 mg/kg po; assay type: functional, organism-based; set-up: dose 1 mg/kg; settings: Canis lupus familiaris; procedure, shortened: as §1
[8] = Duration of action where maximum inhibition of LTB4 formation is achieved at 1 mg/kg po; assay type: functional, organism-based; set-up: dose 1 mg/kg; settings: Canis lupus familiaris; procedure, shortened: as §1
[9] = Duration of action where maximum inhibition of LTB4 formation is achieved at 10 mg/kg po; assay type: functional, organism-based; set-up: dose 10 mg/kg; settings: Canis lupus familiaris; procedure, shortened: as §1
[10] = tested on: Arachidonate 5-lipoxygenase (Canis lupus familiaris); test: Ex vivo inhibition of LTB-4 determined by measurement of A-23187-stimulated LTB-4 production in dog blood at 10 mg/kg po; settings: target entry is the homologue from another species
[11] = tested on: Arachidonate 5-lipoxygenase (Canis lupus familiaris); test: Ex vivo inhibition of LTB-4 determined by measurement of A-23187-stimulated LTB-4 production in dog blood at 3 mg/kg po; settings: target entry is the homologue from another species

Structure (SMILES) | inhibition [2] [%] | Duration [4] [h] | inhibition [5] [%] | Duration [8] [h] | other results
CNC(=O)N(O)CC1=Cc2cc(Oc3ccc(F)cc3)ccc2OC1 | > 95 | 20 | > 95 | – | IC50 [1]: 0.41 µM; Duration [3]: 42 h; IC50 [6]: > 100 µM; Duration [7]: 15 h
CC1Oc2ccc(OCc3ccccc3)cc2C=C1CN(O)C(N)=O (stereo not drawn) | – | – | 91 | 2.8 | –
NC(=O)N(O)CC1=Cc2cc(Oc3ccccc3)ccc2OC1 | > 95 | – | > 95 | – | IC50 [1]: 0.64 µM; Duration [3]: 35 h; Duration [7]: 14 h
NC(=O)N(O)CC1=Cc2cc(Br)ccc2OC1 | – | – | – | – | Duration [9]: 3.8 h; inhibition [10]: > 95%
CCCNC(=O)N(O)CC1=Cc2cc(Oc3ccccc3)ccc2OC1 | > 95 | 8.1 | – | – | –
CCNC(=O)N(O)CC1=Cc2cc(Oc3ccccc3)ccc2OC1 | > 95 | 5.1 | 60 | 3.8 | –
CC1Oc2ccc(Oc3ccccc3)cc2C=C1CN(O)C(N)=O (stereo not drawn) | > 95 | 5 | > 95 | 9 | –
CC1(C)Oc2ccc(Oc3ccccc3)cc2C=C1CN(O)C(N)=O | – | – | 65 | 2.6 | –
CC(c1cc2ccccc2s1)N(O)C(N)=O (stereo not drawn) [ZILEUTON] | – | – | – | – | IC50 [1]: 55 µM
C=CCNC(=O)N(O)CC1=Cc2cc(Oc3ccccc3)ccc2OC1 | – | – | 80 | – | Duration [7]: 4.2 h
NC(=O)N(O)CC1=Cc2cc(Oc3ccc(F)cc3)ccc2OC1 | > 95 | – | > 95 | – | Duration [7]: 13 h
CNC(=O)N(O)CC1=Cc2cc(Oc3ccccc3)ccc2OC1 | > 95 | 8.4 | > 95 | 11 | –
NC(=O)N(O)CC1COc2ccc(Oc3ccccc3)cc2C1 (stereo not drawn) | > 95 | 7.4 | > 95 | 4.8 | –
CCCCCCOc1ccc2c(c1)C=C(CN(O)C(N)=O)CO2 | – | – | – | – | inhibition [11]: 60%; Duration [3]: 2.2 h
NC(=O)N(O)CC1=Cc2cc(OCCCc3ccccc3)ccc2OC1 | – | – | > 90 | 4 | inhibition [11]: > 95%; Duration [3]: > 6 h
NC(=O)N(O)CC1=Cc2cc(OCc3ccccc3)ccc2OC1 | > 95 | 19 | 59 | – | inhibition [11]: > 95%; Duration [9]: > 6 h; Duration [7]: 5 h; inhibition [10]: > 95%
COc1ccc2c(c1)C=C(CN(O)C(N)=O)CO2 | – | 1.2 | – | – | Duration [9]: > 6 h
NC(=O)N(O)CC1=Cc2cc(OCc3ccc(C(F)(F)F)cc3)ccc2OC1 | 82 | 3 | – | – | Duration [9]: > 6 h; inhibition [10]: > 95%
NC(=O)N(O)CC1=Cc2cc(-c3ccccc3)ccc2OC1 | – | – | 60 | 1 | –

From ChEMBL document CHEMBL1127079, “Substituted chromenes as potent, orally active 5-lipoxygenase inhibitors” (J Med Chem, 1993)
